Results from ChEMBL document CHEMBL1141628 (J Med Chem, 2008).
Values after ≈ are worked out from the molar mass of the structure shown.

How the values were obtained:
Cytochrome P450 1A2 = biological target: T1, Cytochrome P450 1A2 (Homo sapiens, UniProt P05177); test: Inhibition of human CYP1A2; type: ADME
T1 sequence (P05177 whole entry): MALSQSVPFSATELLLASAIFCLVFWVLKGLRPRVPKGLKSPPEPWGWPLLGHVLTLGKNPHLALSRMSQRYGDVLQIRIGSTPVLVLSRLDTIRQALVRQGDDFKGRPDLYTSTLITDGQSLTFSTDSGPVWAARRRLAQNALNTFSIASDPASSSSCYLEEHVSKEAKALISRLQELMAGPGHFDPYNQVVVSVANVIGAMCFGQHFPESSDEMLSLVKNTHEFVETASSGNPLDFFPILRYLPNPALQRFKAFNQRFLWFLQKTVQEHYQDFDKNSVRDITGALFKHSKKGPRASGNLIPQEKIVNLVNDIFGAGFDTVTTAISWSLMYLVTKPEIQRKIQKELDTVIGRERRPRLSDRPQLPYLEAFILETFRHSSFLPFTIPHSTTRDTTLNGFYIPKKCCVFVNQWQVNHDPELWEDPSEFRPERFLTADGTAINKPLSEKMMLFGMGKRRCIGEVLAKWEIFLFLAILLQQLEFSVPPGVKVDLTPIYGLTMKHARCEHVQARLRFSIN

Cytochrome P450 2D6 = Cytochrome P450 2D6 (Homo sapiens, UniProt P10635); test: Inhibition of human CYP2D6; type: ADME
[1] = Cmax in mouse at 200 mg/kg, po; type: ADME, organism-based; design: dose 200 mg/kg, route oral; conditions: in vivo
Summary of the method: (§1)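 Oral dosing to female mice, three per dose group, at 50 and 200 mg/kg in PEG400/water (70:30). Plasma levels of the parent drug were measured at 0.5, 1 and 4 h.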

[2] = Aqueous solubility at pH 6.5; type: physicochemical
[3] = AUC (0 to 4 hrs) in mouse at 50 mg/kg, po; type: ADME, organism-based; design: time < 4 hr, dose 50 mg/kg, route oral; conditions: plasma; summary of the method: as §1
Cytochrome P450 2C9 = Cytochrome P450 2C9 (Homo sapiens, UniProt P11712); test: Inhibition of human CYP2C9; type: ADME
Cytochrome P450 2C19 = Cytochrome P450 2C19 (Homo sapiens, UniProt P33261); test: Inhibition of human CYP2C19; type: ADME
[4] = AUC (0 to 4 hrs) in mouse at 200 mg/kg, po; type: ADME, organism-based; design: time < 4 hr, dose 200 mg/kg, route oral; conditions: plasma; summary of the method: as §1
[5] = Cmax in mouse at 50 mg/kg, po; type: ADME, organism-based; design: dose 50 mg/kg, route oral; conditions: in vivo; summary of the method: as §1
Mus musculus = test: Ratio of AUC (0 to 4 hrs) in mouse plasma at 200 mg/kg, po to AUC (0 to 4 hrs) in mouse plasma at 50 mg/kg, po; type: ADME, organism-based; conditions: in vivo; summary of the method: as §1
Cytochrome P450 3A4 [6] = biological target: T2, Cytochrome P450 3A4 (Homo sapiens, UniProt P08684); test: Inhibition of human CYP3A4 using 7-benzyloxyresorufin; type: ADME
Cytochrome P450 3A4 [7] = biological target: T2, Cytochrome P450 3A4; test: Inhibition of human CYP3A4 using 7-benzyl-trifluoromethyl coumarin; type: ADME
L2987 [8] = test: Antitumor activity against human L2987 cells xenografted po dosed athymic mouse after 14 days; type: functional, organism-based
Summary of the method: (§2)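 L2987 non-small cell lung tumors were grown as xenografts in athymic mice. Once tumors were established at 80–100 mm³, animals were dosed orally once daily for 14 consecutive days. Tumor growth was followed through dosing, and activity was expressed as percent tumor growth inhibition (%TGI).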

[9] = Aqueous solubility at pH 5.8; type: physicochemical
L2987 [10] = test: Antitumor activity against human L2987 cells xenografted athymic mouse at 107 mg/kg/day, po after 14 days; type: functional; conditions: L2987, 336 h, read-out: TGI; summary of the method: as §2
L2987 [11] = test: Antitumor activity against human L2987 cells xenografted athymic mouse at 80 mg/kg/day, po after 14 days; type: functional; conditions: L2987, 336 h, read-out: TGI; summary of the method: as §2

Sequence of Cytochrome P450 2C19 (P33261 whole entry): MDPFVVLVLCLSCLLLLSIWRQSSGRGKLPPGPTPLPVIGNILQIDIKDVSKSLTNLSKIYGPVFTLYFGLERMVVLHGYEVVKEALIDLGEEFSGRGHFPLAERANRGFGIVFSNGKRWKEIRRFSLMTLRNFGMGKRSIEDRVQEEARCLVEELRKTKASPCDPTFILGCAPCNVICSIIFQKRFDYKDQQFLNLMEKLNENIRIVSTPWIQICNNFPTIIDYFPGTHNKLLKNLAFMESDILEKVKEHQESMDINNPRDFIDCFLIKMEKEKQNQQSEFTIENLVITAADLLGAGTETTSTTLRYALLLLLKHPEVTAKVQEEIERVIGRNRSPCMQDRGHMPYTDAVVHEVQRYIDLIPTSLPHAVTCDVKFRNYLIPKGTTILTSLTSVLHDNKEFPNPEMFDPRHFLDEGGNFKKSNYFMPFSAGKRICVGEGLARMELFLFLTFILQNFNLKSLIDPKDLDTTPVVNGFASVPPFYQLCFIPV
Sequence of Cytochrome P450 2C9 (P11712 whole entry): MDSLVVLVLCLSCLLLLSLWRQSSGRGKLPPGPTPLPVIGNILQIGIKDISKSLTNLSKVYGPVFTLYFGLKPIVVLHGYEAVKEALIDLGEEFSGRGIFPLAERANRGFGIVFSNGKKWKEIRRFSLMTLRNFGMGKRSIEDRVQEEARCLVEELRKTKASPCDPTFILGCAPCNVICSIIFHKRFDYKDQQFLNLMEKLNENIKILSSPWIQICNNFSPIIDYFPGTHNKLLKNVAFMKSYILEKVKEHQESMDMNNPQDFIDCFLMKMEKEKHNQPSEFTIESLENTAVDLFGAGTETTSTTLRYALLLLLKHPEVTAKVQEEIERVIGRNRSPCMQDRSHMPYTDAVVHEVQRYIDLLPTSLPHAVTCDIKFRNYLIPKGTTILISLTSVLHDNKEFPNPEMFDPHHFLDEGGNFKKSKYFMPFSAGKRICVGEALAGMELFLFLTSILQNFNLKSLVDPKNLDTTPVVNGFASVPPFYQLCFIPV
Sequence of Cytochrome P450 2D6 (P10635 whole entry): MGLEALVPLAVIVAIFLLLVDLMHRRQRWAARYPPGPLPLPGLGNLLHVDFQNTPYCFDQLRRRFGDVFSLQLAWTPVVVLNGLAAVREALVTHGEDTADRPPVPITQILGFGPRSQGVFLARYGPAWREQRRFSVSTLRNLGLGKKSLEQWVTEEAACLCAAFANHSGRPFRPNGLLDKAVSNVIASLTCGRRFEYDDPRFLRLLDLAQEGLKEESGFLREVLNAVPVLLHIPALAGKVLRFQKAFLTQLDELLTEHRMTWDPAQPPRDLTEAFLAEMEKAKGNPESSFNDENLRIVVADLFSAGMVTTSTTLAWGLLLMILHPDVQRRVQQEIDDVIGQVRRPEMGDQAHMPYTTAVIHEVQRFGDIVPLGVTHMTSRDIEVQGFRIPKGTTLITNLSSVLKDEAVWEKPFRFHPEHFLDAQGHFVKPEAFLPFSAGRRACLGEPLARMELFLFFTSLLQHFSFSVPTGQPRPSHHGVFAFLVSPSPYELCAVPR
T2 sequence (P08684 whole entry): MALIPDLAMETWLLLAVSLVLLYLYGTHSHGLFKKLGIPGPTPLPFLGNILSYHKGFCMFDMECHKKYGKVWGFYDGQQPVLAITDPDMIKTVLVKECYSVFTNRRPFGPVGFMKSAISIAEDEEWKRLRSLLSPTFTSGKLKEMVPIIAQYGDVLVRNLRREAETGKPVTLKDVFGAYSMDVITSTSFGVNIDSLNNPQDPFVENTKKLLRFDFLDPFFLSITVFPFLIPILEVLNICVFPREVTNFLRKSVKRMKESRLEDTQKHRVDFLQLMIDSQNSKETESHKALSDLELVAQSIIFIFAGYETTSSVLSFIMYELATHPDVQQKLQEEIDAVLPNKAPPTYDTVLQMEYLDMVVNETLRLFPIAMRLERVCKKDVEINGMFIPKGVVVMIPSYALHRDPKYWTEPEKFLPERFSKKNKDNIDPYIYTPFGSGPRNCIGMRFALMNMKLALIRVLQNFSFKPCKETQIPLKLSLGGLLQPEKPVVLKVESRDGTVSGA

IC50 (Cytochrome P450 1A2) [nM]	IC50 (Cytochrome P450 2D6) [nM]	Cmax [1] [µM]	solubility [2] [mg/mL]	AUC(0-t) at 4 h [3] [µM·h]	IC50 (Cytochrome P450 2C9) [nM]	IC50 (Cytochrome P450 2C19) [nM]	AUC(0-t) at 4 h [4] [µM·h]	Cmax [5] [µM]	Ratio (Mus musculus)	solubility [9] [mg/mL]	SMILES	IC50 (Cytochrome P450 3A4 [6]) [nM]	IC50 (Cytochrome P450 3A4 [7]) [nM]	Activity (L2987 [8])	inhibition in vivo at 107 mg/kg/day (L2987 [10]) [%]	inhibition in vivo at 80 mg/kg/day (L2987 [11]) [%]
> 40000	> 40000	14	< 0.001	45	> 40000	> 40000	52	12	–	–	Cc1cc2c(F)c(Oc3ncnn4cc(OC[C@@H](C)O)c(C)c34)ccc2[nH]1 [BRIVANIB]	–	–	–	–	–
–	–	66	–	46	–	–	213	15	4.6	–	Cc1cc2c(F)c(Oc3ncnn4cc(OC[C@@H](C)OC(=O)C(C)(C)N)c(C)c34)ccc2[nH]1	–	–	–	–	–
34000	24000	152	–	113	2700	1800	451	31	4	–	Cc1cc2c(F)c(Oc3ncnn4cc(OC[C@@H](C)OC(=O)C(N)CC(C)C)c(C)c34)ccc2[nH]1 (single isomer, unassigned)	370	95	–	–	–
> 40000	24000	78	–	69	9700	2100	276	21	–	73 (≈ 165 mM)	Cc1cc2c(F)c(Oc3ncnn4cc(OC[C@@H](C)OC(=O)C(C)N)c(C)c34)ccc2[nH]1 (single isomer, unassigned; 8)	–	–	Dose-dependent effect	97	85

SMILES	IC50 (Cytochrome P450 1A2) [nM]	IC50 (Cytochrome P450 2D6) [nM]	Cmax [1] [µM]	solubility [2] [mg/mL]	AUC(0-t) at 4 h [3] [µM·h]	IC50 (Cytochrome P450 2C9) [nM]	IC50 (Cytochrome P450 2C19) [nM]	AUC(0-t) at 4 h [4] [µM·h]	Cmax [5] [µM]	Ratio (Mus musculus)	solubility [9] [mg/mL]	IC50 (Cytochrome P450 3A4 [6]) [nM]	IC50 (Cytochrome P450 3A4 [7]) [nM]	Activity (L2987 [8])	inhibition in vivo at 107 mg/kg/day (L2987 [10]) [%]	inhibition in vivo at 80 mg/kg/day (L2987 [11]) [%]
Cc1cc2c(F)c(Oc3ncnn4cc(OC[C@@H](C)OC(=O)CN)c(C)c34)ccc2[nH]1	3700	12000	126	–	69	63	160	303	21	4.4	–	310	160	–	–	–
